Laboratory results: article PMC9486889 (Japanese Journal of Clinical Oncology, 2022)

Experiment: Phase I dose-escalation: DLT/MTD and treatment-emergent adverse events
Type: in vivo, Japanese patients
Outline: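 Open-label, non-randomized 3+3 dose escalation, starting at 30 mg oral BIW with planned escalation to 50 mg, in continuous 4-week cycles. The DLT window was 28 days from first dose. DLTs were grade 4 hematologic toxicity, grade ≥3 febrile neutropenia, grade 3 thrombocytopenia with significant bleeding, other grade ≥3 non-hematologic toxicity, or troponin rising on 3 consecutive days. AEs were coded by MedDRA 19.1 and graded by CTCAE 4.03.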

## Nc1cc(F)ccc1NC(=O)c1ccc(CNC(=O)/C=C/c2cccnc2)cc1 [HBI-8000, tucidinostat]
30 mg BIW (N = 7)
  Grade 3: Number of patients with at least one TEAE: 5 (71.4) n (%)
  Grade 3 TEAE: Abdominal pain: 0 (0) n (%)
  Grade 3 TEAE: Alanine aminotransferase increased: 0 (0) n (%)
  Grade 3 TEAE: Anaemia: 1 (14.3) n (%)
  Grade 3 TEAE: Blood creatine phosphokinase increased: 1 (14.3) n (%)
  Grade 3 TEAE: Enterocolitis: 0 (0) n (%)
  Grade 3 TEAE: Erythema multiforme: 0 (0) n (%)
  Grade 3 TEAE: Erythema nodosum: 0 (0) n (%)
  Grade 3 TEAE: Hyperglycaemia: 0 (0) n (%)
  Grade 3 TEAE: Hypertriglyceridaemia: 0 (0) n (%)
  Grade 3 TEAE: Lymphocyte count decreased: 1 (14.3) n (%)
  Grade 3 TEAE: Neutropenia: 1 (14.3) n (%)
  Grade 3 TEAE: Parkinsonism: 1 (14.3) n (%)
  Grade 3 TEAE: Pyrexia: 0 (0) n (%)
  Grade 3 TEAE: Rash generalized: 1 (14.3) n (%)
  Grade 3 TEAE: Thrombocytopenia: 0 (0) n (%)
  Grade 4: Number of patients with at least one TEAE: 0 (0) n (%)
  Grade 4 TEAE: Abdominal pain: 0 (0) n (%)
  Grade 4 TEAE: Alanine aminotransferase increased: 0 (0) n (%)
  Grade 4 TEAE: Anaemia: 0 (0) n (%)
  Grade 4 TEAE: Blood creatine phosphokinase increased: 0 (0) n (%)
  Grade 4 TEAE: Enterocolitis: 0 (0) n (%)
  Grade 4 TEAE: Erythema multiforme: 0 (0) n (%)
  Grade 4 TEAE: Erythema nodosum: 0 (0) n (%)
  Grade 4 TEAE: Hyperglycaemia: 0 (0) n (%)
  Grade 4 TEAE: Hypertriglyceridaemia: 0 (0) n (%)
  Grade 4 TEAE: Lymphocyte count decreased: 0 (0) n (%)
  Grade 4 TEAE: Neutropenia: 0 (0) n (%)
  Grade 4 TEAE: Neutrophil count decreased: 0 (0) n (%)
  Grade 4 TEAE: Parkinsonism: 0 (0) n (%)
  Grade 4 TEAE: Pyrexia: 0 (0) n (%)
  Grade 4 TEAE: Rash generalized: 0 (0) n (%)
  Grade 4 TEAE: Thrombocytopenia: 0 (0) n (%)
  Grade 4 TEAE: White blood cell count decreased: 0 (0) n (%)
  Number of patients with at least one related TEAE: 6 (85.7) n (%)
  TEAE: Abdominal pain: 1 (14.3) n (%)
  TEAE: Anaemia: 5 (71.4) n (%)
  TEAE: Back pain: 0 (0) n (%)
  TEAE: C-reactive protein increased: 1 (14.3) n (%)
  TEAE: Decreased appetite: 1 (14.3) n (%)
  TEAE: Diarrhoea: 3 (42.9) n (%)
  TEAE: Dysgeusia: 2 (28.6) n (%)
  TEAE: Fatigue: 3 (42.9) n (%)
  TEAE: Headache: 1 (14.3) n (%)
  TEAE: Hypertriglyceridaemia: 1 (14.3) n (%)
  TEAE: Hyperuricaemia: 2 (28.6) n (%)
  TEAE: Hypocalcaemia: 0 (0) n (%)
  TEAE: Hypokalaemia: 2 (28.6) n (%)
  TEAE: Insomnia: 1 (14.3) n (%)
  TEAE: Nasopharyngitis: 0 (0) n (%)
  TEAE: Nausea: 1 (14.3) n (%)
  TEAE: Neutropenia: 1 (14.3) n (%)
  TEAE: Neutrophil count decreased: 2 (28.6) n (%)
  TEAE: Platelet count decreased: 3 (42.9) n (%)
  TEAE: Pyrexia: 1 (14.3) n (%)
  TEAE: Thrombocytopenia: 2 (28.6) n (%)
  TEAE: Weight decreased: 1 (14.3) n (%)
  TEAE: White blood cell count decreased: 3 (42.9) n (%)
30 mg BIW cohort
  TEAEs that led to dose reduction or dose delay: four
  TEAEs that led to treatment discontinuation: two
30 mg BIW cohort, six patients assessed, Cycle 1
  Dose-limiting toxicities: no dose-limiting toxicitys
40 mg BIW (N = 7)
  Grade 3: Number of patients with at least one TEAE: 4 (57.1) n (%)
  Grade 3 TEAE: Abdominal pain: 1 (14.3) n (%)
  Grade 3 TEAE: Alanine aminotransferase increased: 1 (14.3) n (%)
  Grade 3 TEAE: Anaemia: 0 (0) n (%)
  Grade 3 TEAE: Blood creatine phosphokinase increased: 0 (0) n (%)
  Grade 3 TEAE: Enterocolitis: 1 (14.3) n (%)
  Grade 3 TEAE: Erythema multiforme: 1 (14.3) n (%)
  Grade 3 TEAE: Erythema nodosum: 1 (14.3) n (%)
  Grade 3 TEAE: Hyperglycaemia: 1 (14.3) n (%)
  Grade 3 TEAE: Hypertriglyceridaemia: 1 (14.3) n (%)
  Grade 3 TEAE: Lymphocyte count decreased: 0 (0) n (%)
  Grade 3 TEAE: Neutropenia: 0 (0) n (%)
  Grade 3 TEAE: Neutrophil count decreased: 0 (0) n (%)
  Grade 3 TEAE: Parkinsonism: 0 (0) n (%)
  Grade 3 TEAE: Pyrexia: 1 (14.3) n (%)
  Grade 3 TEAE: Rash generalized: 0 (0) n (%)
  Grade 3 TEAE: Thrombocytopenia: 2 (28.6) n (%)
  Grade 3 TEAE: White blood cell count decreased: 1 (14.3) n (%)
  Grade 4: Number of patients with at least one TEAE: 2 (28.6) n (%)
  Grade 4 TEAE: Abdominal pain: 0 (0) n (%)
  Grade 4 TEAE: Alanine aminotransferase increased: 0 (0) n (%)
  Grade 4 TEAE: Anaemia: 0 (0) n (%)
  Grade 4 TEAE: Blood creatine phosphokinase increased: 0 (0) n (%)
  Grade 4 TEAE: Enterocolitis: 0 (0) n (%)
  Grade 4 TEAE: Erythema multiforme: 0 (0) n (%)
  Grade 4 TEAE: Erythema nodosum: 0 (0) n (%)
  Grade 4 TEAE: Hyperglycaemia: 0 (0) n (%)
  Grade 4 TEAE: Hypertriglyceridaemia: 0 (0) n (%)
  Grade 4 TEAE: Lymphocyte count decreased: 0 (0) n (%)
  Grade 4 TEAE: Neutropenia: 2 (28.6) n (%)
  Grade 4 TEAE: Neutrophil count decreased: 0 (0) n (%)
  Grade 4 TEAE: Parkinsonism: 0 (0) n (%)
  Grade 4 TEAE: Pyrexia: 0 (0) n (%)
  Grade 4 TEAE: Rash generalized: 0 (0) n (%)
  Grade 4 TEAE: Thrombocytopenia: 0 (0) n (%)
  Grade 4 TEAE: White blood cell count decreased: 0 (0) n (%)
  Number of patients with at least one related TEAE: 7 (100) n (%)
  TEAE: Abdominal pain: 1 (14.3) n (%)
  TEAE: Anaemia: 0 (0) n (%)
  TEAE: Back pain: 2 (28.6) n (%)
  TEAE: C-reactive protein increased: 1 (14.3) n (%)
  TEAE: Decreased appetite: 2 (28.6) n (%)
  TEAE: Diarrhoea: 1 (14.3) n (%)
  TEAE: Dysgeusia: 1 (14.3) n (%)
  TEAE: Fatigue: 1 (14.3) n (%)
  TEAE: Headache: 1 (14.3) n (%)
  TEAE: Hypertriglyceridaemia: 1 (14.3) n (%)
  TEAE: Hyperuricaemia: 0 (0) n (%)
  TEAE: Hypocalcaemia: 3 (42.9) n (%)
  TEAE: Hypokalaemia: 1 (14.3) n (%)
  TEAE: Insomnia: 1 (14.3) n (%)
  TEAE: Nasopharyngitis: 2 (28.6) n (%)
  TEAE: Nausea: 2 (28.6) n (%)
  TEAE: Neutropenia: 2 (28.6) n (%)
  TEAE: Neutrophil count decreased: 0 (0) n (%)
  TEAE: Platelet count decreased: 3 (42.9) n (%)
  TEAE: Pyrexia: 2 (28.6) n (%)
  TEAE: Thrombocytopenia: 4 (57.1) n (%)
  TEAE: Weight decreased: 2 (28.6) n (%)
  TEAE: White blood cell count decreased: 1 (14.3) n (%)
40 mg BIW cohort
  Incidence of thrombocytopenia: 57.1%
  TEAEs that led to dose reduction or dose delay: four
  TEAEs that led to treatment discontinuation: four
Total (N = 14)
  Grade 3: Number of patients with at least one TEAE: 9 (64.3) n (%)
  Grade 3 TEAE: Abdominal pain: 1 (7.1) n (%)
  Grade 3 TEAE: Alanine aminotransferase increased: 1 (7.1) n (%)
  Grade 3 TEAE: Anaemia: 1 (7.1) n (%)
  Grade 3 TEAE: Blood creatine phosphokinase increased: 1 (7.1) n (%)
  Grade 3 TEAE: Enterocolitis: 1 (7.1) n (%)
  Grade 3 TEAE: Erythema multiforme: 1 (7.1) n (%)
  Grade 3 TEAE: Erythema nodosum: 1 (7.1) n (%)
  Grade 3 TEAE: Hyperglycaemia: 1 (7.1) n (%)
  Grade 3 TEAE: Hypertriglyceridaemia: 1 (7.1) n (%)
  Grade 3 TEAE: Lymphocyte count decreased: 1 (7.1) n (%)
  Grade 3 TEAE: Neutropenia: 1 (7.1) n (%)
  Grade 3 TEAE: Neutrophil count decreased: 2 (14.3) n (%)
  Grade 3 TEAE: Parkinsonism: 1 (7.1) n (%)
  Grade 3 TEAE: Pyrexia: 1 (7.1) n (%)
  Grade 3 TEAE: Rash generalized: 1 (7.1) n (%)
  Grade 3 TEAE: Thrombocytopenia: 2 (14.3) n (%)
  Grade 3 TEAE: White blood cell count decreased: 2 (14.3) n (%)
  Grade 4: Number of patients with at least one TEAE: 2 (14.3) n (%)
  Grade 4 TEAE: Abdominal pain: 0 (0) n (%)
  Grade 4 TEAE: Alanine aminotransferase increased: 0 (0) n (%)
  Grade 4 TEAE: Anaemia: 0 (0) n (%)
  Grade 4 TEAE: Blood creatine phosphokinase increased: 0 (0) n (%)
  Grade 4 TEAE: Enterocolitis: 0 (0) n (%)
  Grade 4 TEAE: Erythema multiforme: 0 (0) n (%)
  Grade 4 TEAE: Erythema nodosum: 0 (0) n (%)
  Grade 4 TEAE: Hyperglycaemia: 0 (0) n (%)
  Grade 4 TEAE: Hypertriglyceridaemia: 0 (0) n (%)
  Grade 4 TEAE: Lymphocyte count decreased: 0 (0) n (%)
  Grade 4 TEAE: Neutropenia: 2 (14.3) n (%)
  Grade 4 TEAE: Neutrophil count decreased: 0 (0) n (%)
  Grade 4 TEAE: Parkinsonism: 0 (0) n (%)
  Grade 4 TEAE: Pyrexia: 0 (0) n (%)
  Grade 4 TEAE: Rash generalized: 0 (0) n (%)
  Grade 4 TEAE: Thrombocytopenia: 0 (0) n (%)
  Grade 4 TEAE: White blood cell count decreased: 0 (0) n (%)
  Number of patients with at least one related TEAE: 13 (92.9) n (%)
  TEAE: Abdominal pain: 2 (14.3) n (%)
  TEAE: Anaemia: 5 (35.7) n (%)
  TEAE: Back pain: 2 (14.3) n (%)
  TEAE: C-reactive protein increased: 2 (14.3) n (%)
  TEAE: Decreased appetite: 3 (21.4) n (%)
  TEAE: Diarrhoea: 4 (28.6) n (%)
  TEAE: Dysgeusia: 3 (21.4) n (%)
  TEAE: Fatigue: 4 (28.6) n (%)
  TEAE: Headache: 2 (14.3) n (%)
  TEAE: Hypertriglyceridaemia: 2 (14.3) n (%)
  TEAE: Hyperuricaemia: 2 (14.3) n (%)
  TEAE: Hypocalcaemia: 3 (21.4) n (%)
  TEAE: Hypokalaemia: 3 (21.4) n (%)
  TEAE: Insomnia: 2 (14.3) n (%)
  TEAE: Nasopharyngitis: 2 (14.3) n (%)
  TEAE: Nausea: 3 (21.4) n (%)
  TEAE: Neutropenia: 3 (21.4) n (%)
  TEAE: Neutrophil count decreased: 2 (14.3) n (%)
  TEAE: Platelet count decreased: 6 (42.9) n (%)
  TEAE: Pyrexia: 3 (21.4) n (%)
  TEAE: Thrombocytopenia: 6 (42.9) n (%)
  TEAE: Weight decreased: 3 (21.4) n (%)
  TEAE: White blood cell count decreased: 4 (28.6) n (%)
All 14 patients
  Neutrophil count decreased leading to dose reduction or dose delay: 14.3%
  Patients with at least one TEAE: 92.9%
  Platelet count decreased leading to dose reduction or dose delay: 28.6%
  TEAEs that led to dose reduction or dose delay: 57.1%
  TEAEs that led to treatment discontinuation: 42.9%
oral
  Recommended phase II dose (RP2D): 40 mg BIW
oral, 4-week cycles
  Maximum tolerated dose (MTD): 40 mg BIW
